In ChEMBL document CHEMBL1811814, “Synthesis and evaluation of indole, pyrazole, chromone and pyrimidine based conjugates for tumor growth inhibitory activities--development of highly efficacious cytotoxic agents” (Eur J Med Chem, 2010):

Columns and labels:
Type in all cases: functional
Design in all cases: scale not given: the % may be the effect or the level left
[1] = test system: UO-31; assay: Growth inhibition of human UO31 cells assessed tumor cell growth at 10^-5 M
Procedure, shortened: (§1)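 Single-dose screen at 10^-5 M across the 60 human tumor cell line panel, run to NCI standards. The value is the percent growth of each cell line in the presence of compound. Compounds active at this dose moved on to five-concentration testing (10^-4 to 10^-8 M).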

[2] = test system: NCI/ADR-RES; assay: Growth inhibition of human NCI/ADR-RES cells assessed tumor cell growth at 10^-5 M
Procedure, shortened: (§2)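 NCI 60-human-tumor-cell-line panel screen. Each compound was tested at a single concentration of 10^-5 M, and percent growth of tumor cells was recorded for each cell line. Growth inhibition was expressed from these percent-growth values.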

[3] = test system: NCI-H23; assay: Growth inhibition of human NCI-H23 cells assessed tumor cell growth at 10^-5 M; procedure, shortened: as §2
[4] = test system: DU-145; assay: Growth inhibition of human DU145 cells assessed tumor cell growth at 10^-5 M; procedure, shortened: as §2
[5] = test system: OVCAR-4; assay: Growth inhibition of human OVCAR4 cells assessed tumor cell growth at 10^-5 M; procedure, shortened: as §2
[6] = test system: UACC-62; assay: Growth inhibition of human UACC62 cells assessed tumor cell growth at 10^-5 M; procedure, shortened: as §1
[7] = test system: SF-268; assay: Growth inhibition of human SF268 cells assessed tumor cell growth at 10^-5 M; procedure, shortened: as §2
[8] = test system: MDA-MB-435; assay: Growth inhibition of human MDA-MB-435 cells assessed tumor cell growth at 10^-5 M; procedure, shortened: as §2
[9] = test system: MDA-MB-231; assay: Growth inhibition of human MDA-MB-231 cells assessed tumor cell growth at 10^-5 M; procedure, shortened: as §2
[10] = test system: SF-539; assay: Growth inhibition of human SF539 cells assessed tumor cell growth at 10^-5 M; procedure, shortened: as §2
[11] = test system: HOP-92; assay: Growth inhibition of human HOP92 cells assessed tumor cell growth at 10^-5 M; procedure, shortened: as §2
[12] = test system: U-251; assay: Growth inhibition of human U251 cells assessed tumor cell growth at 10^-5 M; procedure, shortened: as §1
[13] = test system: SNB-19; assay: Growth inhibition of human SNB19 cells assessed tumor cell growth at 10^-5 M; procedure, shortened: as §1
[14] = test system: OVCAR-8; assay: Growth inhibition of human OVCAR8 cells assessed tumor cell growth at 10^-5 M; procedure, shortened: as §2
[15] = test system: CAKI-1; assay: Growth inhibition of human Caki1 cells assessed tumor cell growth at 10^-5 M; procedure, shortened: as §2
[16] = test system: Malme-3M; assay: Growth inhibition of human MALME-3M cells assessed tumor cell growth at 10^-5 M; procedure, shortened: as §2
[17] = test system: COLO 205; assay: Growth inhibition of human COLO205 cells assessed tumor cell growth at 10^-5 M; procedure, shortened: as §2
[18] = test system: 786-0; assay: Growth inhibition of human 786-0 cells assessed tumor cell growth at 10^-5 M; procedure, shortened: as §2
[19] = test system: SK-OV-3; assay: Growth inhibition of human SKOV3 cells assessed tumor cell growth at 10^-5 M; procedure, shortened: as §2
[20] = test system: HCC 2998; assay: Growth inhibition of human HCC2998 cells assessed tumor cell growth at 10^-5 M; procedure, shortened: as §2
[21] = test system: T47D; assay: Growth inhibition of human T47D cells assessed tumor cell growth at 10^-5 M; procedure, shortened: as §1
[22] = test system: MCF7; assay: Growth inhibition of human MCF7 cells assessed tumor cell growth at 10^-5 M; procedure, shortened: as §2
[23] = test system: M14; assay: Growth inhibition of human M14 cells assessed tumor cell growth at 10^-5 M; procedure, shortened: as §2
[24] = test system: BT-549; assay: Growth inhibition of human BT549 cells assessed tumor cell growth at 10^-5 M; procedure, shortened: as §2
[25] = test system: SNB-75; assay: Growth inhibition of human SNB75 cells assessed tumor cell growth at 10^-5 M; procedure, shortened: as §1
[26] = test system: HCT-116; assay: Growth inhibition of human HCT116 cells assessed tumor cell growth at 10^-5 M; procedure, shortened: as §2
[27] = test system: KM12; assay: Growth inhibition of human KM12 cells assessed tumor cell growth at 10^-5 M; procedure, shortened: as §2
[28] = test system: ACHN; assay: Growth inhibition of human ACHN cells assessed tumor cell growth at 10^-5 M; procedure, shortened: as §2
[29] = test system: HOP-62; assay: Growth inhibition of human HOP62 cells assessed tumor cell growth at 10^-5 M; procedure, shortened: as §2
[30] = test system: SK-MEL-5; assay: Growth inhibition of human SK-MEL-5 cells assessed tumor cell growth at 10^-5 M; procedure, shortened: as §2
[31] = test system: HL-60(TB); assay: Growth inhibition of human HL-60(TB) cells assessed tumor cell growth at 10^-5 M
Procedure, shortened: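 HL-60(TB), part of the 60-line panel, tested at a single concentration of 10^-5 M. The read-out is percent tumor cell growth relative to untreated growth.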

[32] = test system: SN12C; assay: Growth inhibition of human SN12C cells assessed tumor cell growth at 10^-5 M; procedure, shortened: as §2
[33] = test system: NCI-H460; assay: Growth inhibition of human NCI-H460 cells assessed tumor cell growth at 10^-5 M; procedure, shortened: as §2
[34] = test system: CCRF-CEM; assay: Growth inhibition of human CCRF-CEM cells assessed tumor cell growth at 10^-5 M; procedure, shortened: as §2
[35] = Growth inhibition of human Hs 578T cells assessed tumor cell growth at 10^-5 M; procedure, shortened: as §2
[36] = test system: LOX IMVI; assay: Growth inhibition of human LOXIMVI cells assessed tumor cell growth at 10^-5 M; procedure, shortened: as §2
[37] = test system: HT-29; assay: Growth inhibition of human HT-29 cells assessed tumor cell growth at 10^-5 M; procedure, shortened: as §2
[38] = test system: OVCAR-3; assay: Growth inhibition of human OVCAR3 cells assessed tumor cell growth at 10^-5 M; procedure, shortened: as §2
[39] = test system: SK-MEL-28; assay: Growth inhibition of human SK-MEL-28 cells assessed tumor cell growth at 10^-5 M; procedure, shortened: as §2
[40] = test system: K562; assay: Growth inhibition of human K562 cells assessed tumor cell growth at 10^-5 M; procedure, shortened: as §2
[41] = test system: SW-620; assay: Growth inhibition of human SW620 cells assessed tumor cell growth at 10^-5 M; procedure, shortened: as §1
[42] = test system: A498; assay: Growth inhibition of human A498 cells assessed tumor cell growth at 10^-5 M; procedure, shortened: as §2
[43] = test system: HCT-15; assay: Growth inhibition of human HCT15 cells assessed tumor cell growth at 10^-5 M; procedure, shortened: as §2
[44] = test system: SK-MEL-2; assay: Growth inhibition of human SK-MEL-2 cells assessed tumor cell growth at 10^-5 M; procedure, shortened: as §2
[45] = test system: NCI-H322M; assay: Growth inhibition of human NCI-H322M cells assessed tumor cell growth at 10^-5 M; procedure, shortened: as §2
[46] = test system: NCI-H522; assay: Growth inhibition of human NCI-H522 cells assessed tumor cell growth at 10^-5 M; procedure, shortened: as §2
[47] = test system: OVCAR-5; assay: Growth inhibition of human OVCAR5 cells assessed tumor cell growth at 10^-5 M; procedure, shortened: as §2
[48] = test system: NCI-H226; assay: Growth inhibition of human NCI-H226 cells assessed tumor cell growth at 10^-5 M; procedure, shortened: as §2
[49] = test system: MDA-MB-468; assay: Growth inhibition of human MDA-MB-468 cells assessed tumor cell growth at 10^-5 M; procedure, shortened: as §2
[50] = test system: EKVX; assay: Growth inhibition of human EKVX cells assessed tumor cell growth at 10^-5 M; procedure, shortened: as §2
[51] = test system: MOLT-4; assay: Growth inhibition of human MOLT4 cells assessed tumor cell growth at 10^-5 M; procedure, shortened: as §2
[52] = test system: RXF 393; assay: Growth inhibition of human RXF393 cells assessed tumor cell growth at 10^-5 M; procedure, shortened: as §2
[53] = test system: UACC-257; assay: Growth inhibition of human UACC257 cells assessed tumor cell growth at 10^-5 M; procedure, shortened: as §1
[54] = test system: A549; assay: Growth inhibition of human A549 cells assessed tumor cell growth at 10^-5 M; procedure, shortened: as §2
[55] = test system: SF-295; assay: Growth inhibition of human SF295 cells assessed tumor cell growth at 10^-5 M; procedure, shortened: as §2
[56] = test system: PC-3; assay: Growth inhibition of human PC3 cells assessed tumor cell growth at 10^-5 M; procedure, shortened: as §2
[57] = test system: IGROV-1; assay: Growth inhibition of human IGROV1 cells assessed tumor cell growth at 10^-5 M; procedure, shortened: as §2
[58] = test system: TK-10; assay: Growth inhibition of human TK10 cells assessed tumor cell growth at 10^-5 M; procedure, shortened: as §1

Which results are given for `C=CCn1cc(/C=C2\C(=O)N(c3cccc(Cl)c3)N=C2C)c2ccccc21`?
Activity [1]: 74.52%; Activity [2]: 91.67%; Activity [3]: 75.8%; Activity [4]: 101.89%; Activity [5]: 82.6%; Activity [6]: 69.6%; Activity [7]: 101.01%; Activity [8]: 84.21%; Activity [9]: 84.32%; Activity [10]: 97.52%; Activity [11]: 72.84%; Activity [12]: 98.8%; Activity [13]: 109.63%; Activity [14]: 88.73%; Activity [15]: 73.37%; Activity [16]: 106.35%; Activity [17]: 113.25%; Activity [18]: 115.97%; Activity [19]: 94.6%; Activity [20]: 103.61%; Activity [21]: 69.36%; Activity [22]: 79.85%; Activity [23]: 96.28%; Activity [24]: 89.1%; Activity [25]: 71.75%; Activity [26]: 89.43%; Activity [27]: 90.06%; Activity [28]: 94.59%; Activity [29]: 102.06%; Activity [30]: 85.6%; Activity [31]: 99.5%; Activity [32]: 101.52%; Activity [33]: 91.1%; Activity [34]: 94.38%; Activity [35]: 97.36%; Activity [36]: 90.56%; Activity [37]: 105.44%; Activity [38]: 116.71%; Activity [39]: 97.08%; Activity [40]: 77.68%; Activity [41]: 97.77%; Activity [42]: 69.09%; Activity [43]: 96.63%; Activity [44]: 100.76%; Activity [45]: 79.41%; Activity [46]: 104.32%; Activity [47]: 86.3%; Activity [48]: 70.94%; Activity [49]: 84.91%; Activity [50]: 54.36%; Activity [51]: 75.53%; Activity [52]: 90.86%; Activity [53]: 88.64%; Activity [54]: 104.05%; Activity [55]: 89.63%; Activity [56]: 101.22%; Activity [57]: 98.62%; Activity [58]: 110.49%
